The record followed here is ChEMBL document CHEMBL1124067, “Design of potent cyclic gonadotropin releasing hormone antagonists” (J Med Chem, 1988).

Holding throughout (type): functional
The species entered for assay [1] is Rattus norvegicus. Put plainly: Effect on GnRH-induced LH secretion in intact male rats at 25 ug of compound along with 50 ng of GnRH; ng of LH/mL. Put shortly: (§1)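 Intact adult male Sprague-Dawley rats. Antagonist injected iv into the jugular vein (1 mL) under ether, immediately before GnRH. Peptide dissolved in 2 N HOAc, then diluted in 0.1% BSA-0.04 M phosphate buffer pH 7.4. Blood taken 10 min after injection. Plasma LH in ng/mL ± SEM, six rats per treatment.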

Assay [2] relates to Rattus norvegicus. Put plainly: In vivo antiovulatory assay (AOA) carried out in rats injected sc. In short, it runs like this:
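Antiovulatory assay following Corbin and Beattie. Cycling rats injected sc at noon on proestrus with peptide dissolved in saline (200 μL). Dose in micrograms; read-out is the number of rats ovulating out of the total.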

For assay [3], the species on record is Rattus norvegicus. Put plainly: Effect on GnRH-induced LH secretion in intact male rats at 100 ug of compound along with 50 ng of GnRH; ng of LH/mL. Put shortly: as §1
Assay [4] concerns Rattus norvegicus. Put plainly: Effect of oral administration of compound (3 mg) on LH secretion by castrated male rats; ng of LH/mL. Put shortly: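 Adult Sprague-Dawley male rats, castrated under light ether anesthesia 7-10 days before assay. Peptide dissolved in 2 N HOAc, then diluted in 0.1% BSA-0.04 M phosphate buffer pH 7.4. Given by gavage tube (0.5 mL) under ether. Blood sampled before treatment and 5 h after. Plasma LH in ng/mL, mean ± SEM, five rats per treatment.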

SMILES strings stand for the structures. Values joined by “and” are separate entries in the source; they are usually repeats but may differ in a detail not shown here. Equal entries are not always repeated. Positions of bridges follow the written chain, without caps; N, C: chain ends. Non-standard residues stand in square brackets, D forms with d. Residues, ends and D or L forms follow the SMILES beside them. dPhe(4-Cl) = N[C@H](Cc1ccc(Cl)cc1)C(=O)O; d2Nal = N[C@H](Cc1ccc2ccccc2c1)C(=O)O; d3Pal = N[C@H](Cc1cccnc1)C(=O)O

Regarding `CC(=O)N[C@H](Cc1ccc2ccccc2c1)C(=O)N[C@H](Cc1ccc(Cl)cc1)C(=O)N[C@H](Cc1cccnc1)C(=O)N[C@H]1CSSC[C@@H](C(N)=O)NC(=O)[C@@H]2CCCN2C(=O)[C@H](CCCNC(=N)N)NC(=O)[C@H](CC(C)C)NC(=O)[C@@H](Cc2cccnc2)NC(=O)[C@H](CCCNC(=N)N)NC1=O` (Ac-[d2Nal][dPhe(4-Cl)][d3Pal]CR[d3Pal]LRPC-NH2; disulfide 4-10), the Activity is on record as 1.62 in the assay filed under Rattus norvegicus [1], 1.4 in the assay listed under Rattus norvegicus [3] and 8.31 in the assay with Rattus norvegicus [4]. The Dose in the assay on Rattus norvegicus [2] was 10 µg and 25 µg.
